Measured values gathered from unrelated publications.
Protocols differ between the studies behind these lines.
EP300: Histone acetyltransferase p300 (EP300, Homo sapiens, UniProt Q09472)

`Nc1ncnc2occ(-c3ccc(NC(=O)Nc4cc(C(F)(F)F)ccc4F)cc3)c12` gave a remaining signal of 9.2% (Tyrosine-protein kinase ABL1, phosphorylated (ABL1, Homo sapiens, UniProt P00519, F317L); cell-free assay, inhibitor; 20 µM).
For `Cc1cnc(Nc2ccc(OCCN3CCCC3)cc2)nc1Nc1cccc(S(=O)(=O)NC(C)(C)C)c1`, the ΔTm was 2.76 °C (EP300; thermal stability, DSF; 10 µM).
`CN(C)C1CCN(CC#Cc2nn(C3CCCC3)c3nc(NCc4ccccc4)ncc23)C1` (stereo not drawn) has an inhibition of 55% (Misshapen-like kinase 1 (MINK1, Homo sapiens, UniProt Q8N4C8); enzyme activity, inhibitor, FRET; 10 µM).
For `Cc1cnc(NC2CCOCC2)nc1-n1cnc(C(=O)NC(CN)c2cc(F)cc(Cl)c2)c1` (stereo not drawn), the remaining activity was 95% (Tyrosine-protein kinase ABL1 (ABL1, Homo sapiens, UniProt P00519, M351T); enzyme activity, inhibitor, radiometric; 1 µM).
`NS(=O)(=O)c1ccc(Nc2nc(-c3ccc(F)cc3)c3ccccc3n2)cc1` gave a remaining binding of 62% (EP300; binding, competition with immobilised ligand; 1 µM).
With `Cc1ccc(C(=O)Nc2ccc(CN3CCN(C)CC3)c(C(F)(F)F)c2)cc1C#Cc1cnc2cccnn12` the remaining activity was 100% (Serine/threonine-protein kinase Nek10 (NEK10, Homo sapiens, UniProt Q6ZWH5); enzyme activity, inhibitor; 23.5 nM).
`CCN(CC)CCNC(=O)c1c(C)[nH]c(/C=C2\C(=O)Nc3ccc(F)cc32)c1C` has an inhibition of 0% (Protein kinase C beta type (PRKCB, Homo sapiens, UniProt P05771); enzyme activity, inhibitor; 10 µM).
With `Oc1cccc(Nc2nc(-c3ccc(F)cc3F)cs2)c1` the inhibition was 76% (Cholecystokinin receptor type A (CCKAR, Homo sapiens, UniProt P32238); cell-free assay; 10 µM).
`O=c1oc2c(O)c(O)cc3c(=O)oc4c(O)c(O)cc1c4c23` has an inhibition of 2% (N-lysine methyltransferase KMT5A (KMT5A, Homo sapiens, UniProt Q9NQR1); cell-free assay; 10 µM).
`c1ccc([C@H]2O[C@H]2c2ccccc2)cc1` gave a Km of 141 µM (Epoxide hydrolase 1 (EPHX1, Homo sapiens, UniProt P07099); enzyme activity, substrate; pH 9).
`Cc1cc(NC(=O)c2cccc3cc(-c4cccc5[nH]nc(N)c45)ccc23)ccc1F` has an activity vs control of 85% (Tyrosine-protein kinase ABL1 (ABL1, Homo sapiens, UniProt P00519); enzyme activity, inhibitor; 0.1 µM).
`COc1cc(-c2cc(-c3ccc(N4CCNCC4)cc3)cnc2N)cc(OC)c1OC` gave an inhibition of 96% (Tyrosine-protein kinase ABL1 (ABL1, Homo sapiens, UniProt P00519, H396P); enzyme activity, inhibitor; 1 µM).
